In the library only some 2.3% were active in any assay of this set; here they are far more common.
TRPC4 potent: positive allosteric modulators of TRPC4, primary screen, cell-based, mouse TRPC4beta, HEK293 mu-opioid, Fluo-4 calcium; Short transient receptor potential channel 4 (Mus musculus), Q9QUQ5; DAMGO EC20, Fluo-4 Ca2+ flux; stronger effect = higher value; 0.42% of 310,000 active; AID 2227, 2009; B-score at 10 µM;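 active = B-score of calcium response area above 5 SD of library B-scores, with initial fluorescence ratio within 5 SD of library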
TRPC4 agonist: activators of mouse TRPC4 channel, primary screen, Fluo4 calcium, HEK293 TRPC4beta/mu-opioid cells; 0.49% of 310,000 active; Fluo4 calcium fluorescence; stronger effect = higher value; Short transient receptor potential channel 4 (Mus musculus), Q9QUQ5; B-score at 10 µM;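 active = B-score above 5 SD of library B-scores, and initial fluorescence ratio not above library mean plus 5 SD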;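 note: positive B-score marks a calcium rise read as TRPC4 activation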
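System – HEK293 cells stably co-expressing mouse TRPC4beta and mu-opioid receptor · Signal – Fluo4 calcium-sensitive dye fluorescence, kinetic, 1 Hz baseline · Benchmarks – buffer (low) and maximal DAMGO (high) · Read-out – B score of integrated fluorescence ratio per well · Incubation – dye loading 45 min room temperature, 110 s kinetic read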
TRPC4 block: inhibitors of mouse TRPC4 channel, primary screen, Fluo4 calcium, HEK293 TRPC4beta/mu-opioid cells; Short transient receptor potential channel 4 (Mus musculus), Q9QUQ5; DAMGO-evoked Fluo4 calcium flux; stronger effect = lower value; B-score at 10 µM; 0.39% of 300,000 active;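 active = B-score over 3 SD under the library average, no early fluorescence shift, positive overall ratio signal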
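Assay system: HEK293 cells with stable TRPC4beta plus mu-opioid receptor expression. Dosing: single dose. Measured by: Fluo4 Ca2+ flux fluorescence. Also added: DAMGO in two steps, submaximal then maximal. Read-out: B score from integrated Fluo4 fluorescence ratio.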
TRPC6 inhibitor: mouse TRPC6 channel inhibitors, primary screen, cell-based, HEK293, membrane potential dye | 1.1% of 310,000 active | ACh-evoked depolarization; stronger effect = lower value | Short transient receptor potential channel 6 (Mus musculus), Q61143 | AID 2553, 2010 | B-score at 10 µM;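 active = B-score under library mean minus 3 SD, initial fluorescence not abnormally high, positive integrated signal ratio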;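 note: B-score derived from integrated fluorescence ratio over the kinetic read; more negative B-score means stronger inhibition of depolarization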
Target sequence (Q61143 whole entry, looked up): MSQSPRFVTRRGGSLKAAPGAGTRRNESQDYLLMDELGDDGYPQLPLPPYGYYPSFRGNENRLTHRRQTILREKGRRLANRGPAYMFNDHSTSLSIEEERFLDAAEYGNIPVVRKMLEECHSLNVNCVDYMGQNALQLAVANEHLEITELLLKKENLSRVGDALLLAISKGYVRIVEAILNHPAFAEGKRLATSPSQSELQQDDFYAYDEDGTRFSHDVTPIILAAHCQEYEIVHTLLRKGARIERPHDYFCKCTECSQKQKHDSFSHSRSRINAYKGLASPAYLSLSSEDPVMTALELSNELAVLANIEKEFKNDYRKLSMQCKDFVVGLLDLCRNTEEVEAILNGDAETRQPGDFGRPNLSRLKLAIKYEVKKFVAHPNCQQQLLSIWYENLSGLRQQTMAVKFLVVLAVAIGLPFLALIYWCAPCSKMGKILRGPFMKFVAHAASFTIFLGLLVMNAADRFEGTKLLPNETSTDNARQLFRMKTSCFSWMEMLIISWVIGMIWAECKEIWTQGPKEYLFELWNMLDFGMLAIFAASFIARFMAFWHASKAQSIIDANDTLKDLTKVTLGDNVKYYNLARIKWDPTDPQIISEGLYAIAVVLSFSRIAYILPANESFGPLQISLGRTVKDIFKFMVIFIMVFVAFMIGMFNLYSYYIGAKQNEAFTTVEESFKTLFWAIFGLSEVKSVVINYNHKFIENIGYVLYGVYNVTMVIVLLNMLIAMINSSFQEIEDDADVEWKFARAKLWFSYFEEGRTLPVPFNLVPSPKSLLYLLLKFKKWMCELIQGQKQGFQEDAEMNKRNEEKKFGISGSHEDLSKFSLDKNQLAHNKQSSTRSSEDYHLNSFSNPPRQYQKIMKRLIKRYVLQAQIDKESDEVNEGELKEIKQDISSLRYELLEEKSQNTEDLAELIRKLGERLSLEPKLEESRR
TRPC6 act: mouse TRPC6 channel activators, primary screen, cell-based, HEK293, membrane potential dye | HEK293-TRPC6 membrane potential dye fluorescence; stronger effect = higher value | B-score at 10 µM | 0.13% of 310,000 active | AID 2550, 2010;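 active = B-score of the integrated fluorescence ratio above library mean plus 3 SD, and starting fluorescence ratio within library mean plus 5 SD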;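 note: higher score means more depolarization so channel activation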
Large screens that a line does not name were inactive.

Cc1ccc(CNS(=O)(=O)c2c(C(=O)N3CCCCC3)c(C)n(C)c2C)o1	none
O=C(O)c1ccc2c(c1)C1C=CCC1C(c1cc3c(cc1Br)OCO3)N2 (centres undefined)	TRPC4 block -7
N=C(N)SCc1cn(-c2ccccc2)nc1-c1ccc(Br)cc1	TRPC4 agonist 71
CCCn1c2ccccc2c2nnc(SCCN3CCOCC3)nc21	none
CCN(CC)CCOC(=O)c1cccc(Br)c1	TRPC4 potent 27
O=C(Nc1ccc(F)cc1F)c1ccco1	TRPC4 agonist 70
COc1ccc(N(C)S(=O)(=O)c2cccc(C(=O)NC3CCCC(C)C3C)c2)cc1 (centres undefined)	none
CCN(CC)CCCn1c2c(c(SCC(=O)Nc3ccc4c(c3)OCO4)nc1=O)CCC2	none
CC1CCN(C(C)C(=O)Nc2ccccc2-c2ccccc2)CC1 (centres undefined)	TRPC4 block -7
O=C(NCCO)C(=O)c1c(-c2ccc(Cl)cc2)cc2ccccn12	none
CCN(CC)S(=O)(=O)c1ccc(-n2c(=O)c(C(C)C)c(C)n2C)cc1	none
CCOC(=O)C1(CCOc2ccccc2)CCN(Cc2ccc(NC(C)=O)cc2)CC1	TRPC4 agonist 83
Cc1ccc(S(=O)(=O)Nc2ccc3c(c2)nc(CN2CCCC2)n3C)cc1	TRPC4 agonist 44
C=CCNC(=S)N1CCN(c2ncc(C(F)(F)F)cc2Cl)CC1	TRPC4 potent 11
COc1cccc(CC2(CO)CCCN(Cc3ccccc3-c3ccco3)C2)c1 (centres undefined)	TRPC4 agonist 43, TRPC4 block -7
N[C@@H](Cc1cc(I)c(Oc2ccc(O)c(I)c2)c(I)c1)C(=O)O	none
COc1ccc([N+](=O)[O-])cc1N(CC(O)CN(CC(C)C)CC(C)C)S(=O)(=O)c1ccccc1 (centres undefined)	none
CCc1ccc2[nH]c(=O)c(-c3ccccc3)c(O)c2c1	none
CCCCn1c(NCc2ccccc2O)nc2ccccc21	none
CCN(CCCNS(=O)(=O)c1cc(-c2cc(C)no2)ccc1C)Cc1ccccc1	TRPC4 agonist 175
CN(Cc1ccc(Br)cc1)C(=O)CCN1C(=O)c2cccc([N+](=O)[O-])c2C1=O	none
CC(C)OCCCn1c(=N)c(C(N)=S)cc2c(=O)n3ccccc3nc21	TRPC6 inhibitor -7.6
Cc1cc(C(=O)Nc2ccccc2C)n(-c2ccccc2)n1	none
O=C(Nc1ccccc1Cc1ccccc1)c1ccncc1	none
CCc1ccccc1NC(=S)N(CCCN(C)C)Cc1cc2cc3c(cc2[nH]c1=O)OCO3	TRPC4 block -8
CCOc1ccc(OCc2ccc(C(=O)N3CCCCC3)o2)cc1	TRPC4 potent 10
CC/S(=N\S(=O)(=O)c1ccc(C)cc1)c1ccccc1 (centres undefined)	none
Cc1ccc(-c2nnn(CC(=O)N(CCO)C(C(=O)NC3CCCC3)c3ccc(F)cc3)n2)o1 (centres undefined)	none
Cc1cnc(C(=O)OC(C(=O)c2c[nH]c3ccccc23)c2ccccc2)cn1 (centres undefined)	none
CC(C)C(NC(=O)c1ccc(C(C)(C)C)cc1)C(=O)NCC(c1ccccc1)N(C)C (centres undefined)	TRPC4 block -7
Cc1c(Cl)ccc(S(=O)(=O)NCCCn2ccnc2)c1Cl	TRPC4 agonist 50
Cc1cc(Br)cc(C)c1OCCCCN(C)C	TRPC4 potent 35
CCOC(=O)c1cc(C)[nH]c1C	none
CC(OCC(O)CN(C)CCOc1ccccc1)c1ccc(Cl)cc1 (centres undefined)	TRPC4 block -6
CCOC(=O)/C=C/C(=O)OCC(=O)N1CCN(C(=O)c2ccco2)CC1	none
CCOC(=O)C1(CCOC)CCN(C(=O)Cc2ccc3ccccc3c2)CC1	none
COc1ccc(-n2nc(C(=O)NCC(=O)NCCCN3CCOCC3)c3ccccc3c2=O)cc1OC	none
CC(C)c1ccc(C2C3CSCC=C3C(C#N)=C(N)C2(C#N)C#N)cc1 (centres undefined)	TRPC4 potent 23
COc1ccc(OCC(=O)N2CCN(C(=O)c3ccc(F)cc3)CC2)cc1	none
O=C(NC1CCCCC1)C(c1ccc(F)cc1)N(Cc1ccco1)C(=O)Cn1nnc2ccccc21 (centres undefined)	none
O=C(O)CSc1nnc(-c2ccc(Cl)cc2Cl)n1-c1ccc(Cl)cc1	none
CCOc1ccccc1C(=O)N1CCN(c2cccc(Cl)c2)CC1	none
Cc1cc(C(=O)NCc2ccccc2Cl)n(-c2ccccc2)n1	none
CC(C)Cn1c(N2CCN(CC(=O)Nc3ccc(Cl)cc3)CC2)nc2ccccc21	none
CCCCN(C)CCNC(=O)C1CCN(S(=O)(=O)c2cccc3nsnc23)CC1	TRPC4 potent 11
COc1ccc(-c2nc(CSCC(=O)NC3CCN(Cc4ccccc4)CC3)c(C)o2)cc1OC	TRPC4 agonist 116
CCOc1ccccc1NS(=O)(=O)c1ccc2[nH]c(=O)[nH]c2c1	TRPC4 potent 13
CC1(c2ccc(Cl)cc2Cl)OCC(Cn2ccnc2)O1 (centres undefined)	TRPC4 agonist 105
CCCN1CCN(C(=O)CCn2c(=O)c3cccn3c3cccnc32)CC1	none
CC(NCCCOc1cccc2ccccc12)c1ccccc1 (centres undefined)	TRPC4 agonist 69
COc1ccc(CC(=O)NCC(c2ccc(OC)cc2)N(C)C)cc1 (centres undefined)	TRPC4 agonist 216
CCOC(=O)C1(CCOc2ccccc2)CCN(Cc2cccc(OC)c2OC)CC1	TRPC4 agonist 74
CCn1c(N2CCN(C(=O)NC3CCCCC3)CC2)nc2ccccc21	TRPC4 agonist 46
Cc1ccccc1N(C(=O)c1snc(C(N)=O)c1N)C(C)C(=O)NC1CCCCC1 (centres undefined)	TRPC4 block -6
O=C(OC(C(=O)NCC1CCCO1)c1ccc(F)cc1)c1cccs1 (centres undefined)	TRPC4 agonist 47
CCOC(=O)c1cnc2ccccc2c1NCc1ccco1	TRPC4 block -6
Cc1ncccc1C(=O)N1CCCC(C(=O)c2ccc3c4c(cccc24)CC3)C1 (centres undefined)	none
CCCCC[C@H](O)/C=C/[C@H]1CCC(=O)[C@@H]1CCCCCCC(=O)N1CCCCC1CO (some centres undefined)	none
O=c1c(Cc2ccc(F)cc2)c(O)ccn1CCc1cnc[nH]1	TRPC4 agonist 108
O=C(O)c1nccnc1C(=O)Nc1ccc(S(=O)(=O)N2CCOCC2)cc1	none
Cc1cccc(C(=O)O/N=C(\N)CS(=O)(=O)c2ccccc2)c1	none
Cc1cc(C(=O)CN2C(=O)NC(CC(C)C)C2=O)c(C)n1-c1ccccc1F (centres undefined)	none
COc1ccc(CCN=C(N)NS(=O)(=O)c2ccc(OC)cc2)cc1	none
COc1ccc2cc(C(C)C(=O)N3CCC(C)CC3)ccc2c1 (centres undefined)	none
